# Measurements from ChEMBL document CHEMBL4390639, “Design, Synthesis, and Biological Evaluation of Novel Allosteric Protein Disulfide Isomerase Inhibitors” (J Med Chem, 2019).
# pIC50: −log10 of the molar value. Active and inactive are the calls of the source. The calls are words filed in the database; no cut-off is given here.
# Legend:
# [1] = target: T1, Protein disulfide-isomerase (Homo sapiens, UniProt P07237); assay: Inhibition of recombinant human N-terminal His-tagged PDI expressed in Escherichia coli BL21 (DE3) pLysS assessed as reduction in enzyme-mediated bovine insulin aggregation
# Target sequence in this assay (P07237 whole entry): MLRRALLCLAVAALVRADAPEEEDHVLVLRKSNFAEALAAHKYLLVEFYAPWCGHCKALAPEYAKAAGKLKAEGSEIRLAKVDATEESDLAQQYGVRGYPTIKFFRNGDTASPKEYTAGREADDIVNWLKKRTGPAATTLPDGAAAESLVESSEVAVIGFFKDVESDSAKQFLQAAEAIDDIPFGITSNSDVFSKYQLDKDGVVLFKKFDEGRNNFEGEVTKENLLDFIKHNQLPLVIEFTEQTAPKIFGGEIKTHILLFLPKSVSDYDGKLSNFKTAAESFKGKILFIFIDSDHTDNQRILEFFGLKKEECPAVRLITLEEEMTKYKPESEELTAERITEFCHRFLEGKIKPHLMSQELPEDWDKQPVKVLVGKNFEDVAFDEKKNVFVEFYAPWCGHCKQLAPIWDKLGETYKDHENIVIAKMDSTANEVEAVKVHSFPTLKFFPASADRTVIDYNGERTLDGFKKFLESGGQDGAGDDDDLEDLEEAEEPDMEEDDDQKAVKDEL
# U-87 MG [2] = assay: Cytotoxicity against human U87MG cells assessed as inhibition of cell growth measured after 72 hrs by MTT assay; format: functional, cell-based, U-87MG ATCC; settings: Homo sapiens, U-87 MG, 72 h; read-out: IC50
# How it was run: (§1)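 A172 and NU04 cells were seeded at 4000 cells/well and U87MG at 5000 cells/well, incubated overnight at 37 °C, 5% CO2, then exposed to compound or vehicle for 72 h. MTT (3 mg/mL) was added for 4 h, formazan was dissolved in DMSO, and absorbance was read at 570 nm. IC50 came from nonlinear regression; mean ± SD of at least three experiments.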
# A 172 [3] = assay: Cytotoxicity against human A172 cells assessed as inhibition of cell growth measured after 72 hrs by MTT assay; format: functional, cell-based; settings: Homo sapiens, A 172, 72 h; read-out: IC50; how it was run: as §1
# [4] = Cytotoxicity against human NU04 cells assessed as inhibition of cell growth measured after 72 hrs by MTT assay; format: functional, cell-based; settings: Homo sapiens, 72 h; read-out: IC50; how it was run: as §1
# [5] = Therapeutic ratio of IC50 for HFF1 cells to IC50 for human NU04 cells
# How it was run: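 Ratio of two growth-inhibition IC50s, HFF-1 normal human fibroblasts over NU04 glioma cells. Cells were grown as monolayers at 37 °C in 5% CO2, with NU04 seeded at 4000 cells/well. After overnight attachment, cells were exposed to compound or vehicle for 72 h. MTT (3 mg/mL) was added for 4 h, and formazan dissolved in DMSO was read at 570 nm. IC50s came from nonlinear regression of log concentration-response curves, with at least three independent experiments.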
# [6] = target: T1, Protein disulfide-isomerase; assay: Binding affinity to recombinant human N-terminal His-tagged PDI expressed in Escherichia coli BL21 (DE3) pLysS assessed as increase in melting temperature by ROX dye based thermal shift assay
# How it was run: (§2)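 Purified wild-type, C53S/C397S or H256A PDI at 0.5 mg/mL in 50 mM Tris, pH 7.0, with or without 100 μM compound, was mixed with ROX dye in a 20 µL well. DMSO (5% in buffer) was the control. Samples were heated 25–99 °C at 1 °C/min, and the Boltzmann melting temperature shift versus DMSO was reported. Mean ± SD of three experiments.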
# Target sequence in this assay (P07237 18-508 limits assumed): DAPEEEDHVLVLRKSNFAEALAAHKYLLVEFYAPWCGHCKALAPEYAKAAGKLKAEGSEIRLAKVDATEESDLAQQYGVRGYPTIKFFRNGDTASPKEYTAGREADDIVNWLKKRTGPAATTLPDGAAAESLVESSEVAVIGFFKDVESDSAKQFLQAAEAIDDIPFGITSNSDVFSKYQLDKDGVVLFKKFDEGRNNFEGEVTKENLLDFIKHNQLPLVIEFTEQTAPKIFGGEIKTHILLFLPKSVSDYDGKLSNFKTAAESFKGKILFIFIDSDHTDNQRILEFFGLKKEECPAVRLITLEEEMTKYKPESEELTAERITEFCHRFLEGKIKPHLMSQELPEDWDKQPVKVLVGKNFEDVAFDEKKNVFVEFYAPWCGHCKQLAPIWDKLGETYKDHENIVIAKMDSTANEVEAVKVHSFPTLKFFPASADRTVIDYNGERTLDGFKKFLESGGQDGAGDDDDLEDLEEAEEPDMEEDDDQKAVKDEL
# [7] = tested on: Protein disulfide-isomerase (Homo sapiens), P07237 [H256A]; assay: Binding affinity to recombinant human N-terminal His-tagged PDI H256A mutant expressed in Escherichia coli BL21 (DE3) pLysS assessed as change in melting temperature at 100 uM by ROX dye based thermal shift assay; how it was run: as §2
# [8] = tested on: Protein disulfide-isomerase (Homo sapiens), P07237 [C53S,C397S]; assay: Binding affinity to recombinant human N-terminal His-tagged PDI C53S/C397S double mutant expressed in Escherichia coli BL21 (DE3) pLysS assessed as change in melting temperature at 100 uM by ROX dye based thermal shift assay; how it was run: as §2
# [9] = target: Eukaryotic translation initiation factor 2 subunit 1 (Homo sapiens) (UniProt P05198); assay: Induction of EIF2alpha phosphorylation in human U87MG cells at 20 uM measured after 2 hrs by Western blot analysis; format: cell-based
# How it was run: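 eIF2α phosphorylation in U87MG cells after 2 h with 1 µM PACMA31 or 20 µM analogues; tunicamycin 10 µg/mL as comparator. Lysates (Tris/NaCl/Triton/SDS, sonicated) quantified by BCA; 30 µg protein separated on 10% gels, blotted to PVDF, probed for phospho-eIF2α, detected by fluorescence.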
# U-87 MG [10] = assay: Induction of endoplasmic reticulum stress in human U87MG cells assessed as increase in GRP78 expression at 20 uM measured after 24 hrs by Western blot analysis; format: functional, cell-based; settings: U-87MG ATCC
# How it was run: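 ER-stress immunoblot: 0.5 x 10^6 U87MG cells/well treated for 24 h with 20 µM analogues, 1 µM PACMA31 or DMSO; tunicamycin 10 µg/mL for 2 or 24 h as positive control. Lysis in Tris/NaCl/Triton/SDS buffer with sonication; 30 µg protein on 10% gels, transferred to PVDF, GRP78 probed, fluorescence imaging.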
# [11] = target: Eukaryotic translation initiation factor 2 subunit 1 (Homo sapiens) (UniProt P05198); assay: Induction of EIF2alpha phosphorylation in human A172 cells at 20 uM measured after 2 hrs by Western blot analysis; format: cell-based
# A 172 [12] = assay: Induction of endoplasmic reticulum stress in human A172 cells assessed as increase in GRP78 expression at 20 uM measured after 24 hrs by Western blot analysis; format: functional, cell-based
# U-87 MG [13] = assay: Effect on PDI expression in human U87MG cells at 20 uM measured after 24 hrs by Western blot analysis; format: functional, cell-based; settings: U-87MG ATCC
# A 172 [14] = assay: Effect on PDI expression in human A172 cells at 20 uM measured after 24 hrs by Western blot analysis; format: functional, cell-based
# [15] = target: Focal adhesion kinase 1 (Homo sapiens) (UniProt Q05397); assay: Effect on FAK phosphorylation in human U87MG cells at 10 uM measured after 24 hrs by Western blot analysis; format: cell-based
# [16] = tested on: Protein disulfide-isomerase (Homo sapiens), P07237 [H256A]; assay: Inhibition of recombinant human N-terminal His-tagged PDI H256A mutant expressed in Escherichia coli BL21 (DE3) pLysS at 10 uM assessed as reduction in enzyme-mediated bovine insulin aggregation
# How it was run: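 Insulin reductase assay against H256A PDI: 0.4 μM enzyme preincubated with compounds at 10 μM for 1 h at 37 °C in 100 mM sodium phosphate, 2 mM EDTA, 8 μM DTT, pH 7.0. Then 500 μM DTT and 130 μM bovine insulin added; aggregation read at 620 nm at room temperature. Activity % from OD change at 0 and 80 min, relative to PDI and DTT-only controls; three experiments.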
# [17] = target: T1, Protein disulfide-isomerase; assay: Inhibition of recombinant human N-terminal His-tagged PDI expressed in Escherichia coli BL21 (DE3) pLysS at 100 uM measured after 1 hr by ANS dye based fluorescence spectra analysis
# How it was run: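 ANS spectral scan: PDI incubated with 100 μM compounds or matching DMSO in TBS for 1 h at 37 °C. ANS then added and incubated 20 min at 25 °C in the dark. Fluorescence spectrum recorded with excitation 370 nm, emission 400–700 nm.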
# Target sequence in this assay (P07237 18-508 limits assumed): as above
# [18] = target: T1, Protein disulfide-isomerase; assay: Inhibition of recombinant human N-terminal His-tagged PDI expressed in Escherichia coli BL21 (DE3) pLysS assessed as reduction in enzyme-mediated bovine insulin aggregation at 40 uM measured after 1 hr in presence of 5 mM NAC
# How it was run: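 Compounds pretreated with NAC for 30 min at 37 °C, then added to the insulin reductase assay at final 40 μM compound with 0, 1, 2 or 5 mM NAC. The assay uses 0.4 μM PDI preincubated 1 h at 37 °C, then DTT and bovine insulin, read at 620 nm, with % activity at 80 min.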
# Target sequence in this assay (P07237 18-508 limits assumed): as above
# A 172 [19] = assay: Antimigratory activity against human A172 cells at 30 uM measured after 4 hrs by Giemsa staining based transwell migration assay; format: functional, cell-based
# How it was run: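 A172 cells (1 x 10^5) were treated with compound and seeded into inserts with 8.0 μm PET membrane in serum-free medium. DMEM with 10% FBS was in the lower well; wells without FBS served as control. After 4 h, migrated cells were Giemsa-stained and imaged at 10X, 5 fields per well.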
# Chain of Focal adhesion kinase 1 (Homo sapiens) (Q05397 2-1052 limits assumed): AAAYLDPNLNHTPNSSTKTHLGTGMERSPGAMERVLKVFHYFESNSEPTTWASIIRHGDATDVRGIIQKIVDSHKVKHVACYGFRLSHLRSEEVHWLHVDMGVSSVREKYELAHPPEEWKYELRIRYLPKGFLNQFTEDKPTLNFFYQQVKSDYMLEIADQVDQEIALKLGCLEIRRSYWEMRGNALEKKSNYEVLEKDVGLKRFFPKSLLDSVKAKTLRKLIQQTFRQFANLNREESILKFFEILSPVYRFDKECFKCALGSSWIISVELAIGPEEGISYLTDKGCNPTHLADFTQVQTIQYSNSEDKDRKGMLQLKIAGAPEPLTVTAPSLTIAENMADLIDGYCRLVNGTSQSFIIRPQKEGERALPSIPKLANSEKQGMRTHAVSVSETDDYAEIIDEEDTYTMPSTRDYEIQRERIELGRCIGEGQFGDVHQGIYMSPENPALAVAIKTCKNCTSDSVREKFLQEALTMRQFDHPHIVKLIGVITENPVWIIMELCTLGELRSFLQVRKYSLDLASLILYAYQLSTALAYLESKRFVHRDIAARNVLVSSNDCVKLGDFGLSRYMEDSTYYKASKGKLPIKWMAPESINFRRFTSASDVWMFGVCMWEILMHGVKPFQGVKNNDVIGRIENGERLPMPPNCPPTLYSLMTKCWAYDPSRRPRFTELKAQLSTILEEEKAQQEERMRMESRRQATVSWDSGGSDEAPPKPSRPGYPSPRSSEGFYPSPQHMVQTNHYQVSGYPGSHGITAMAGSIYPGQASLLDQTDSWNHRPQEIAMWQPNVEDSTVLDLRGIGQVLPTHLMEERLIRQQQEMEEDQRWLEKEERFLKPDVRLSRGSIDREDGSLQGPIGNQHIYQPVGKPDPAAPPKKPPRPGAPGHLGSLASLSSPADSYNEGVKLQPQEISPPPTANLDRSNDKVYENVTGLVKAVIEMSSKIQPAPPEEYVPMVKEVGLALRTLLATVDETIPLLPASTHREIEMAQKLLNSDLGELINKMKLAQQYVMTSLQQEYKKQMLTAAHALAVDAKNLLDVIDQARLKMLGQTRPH
# Chain of Protein disulfide-isomerase (Homo sapiens), P07237 [C53S,C397S] (P07237 whole entry C53S/C397S): as the sequence (P07237 whole entry) above, with C53S, C397S counted along it
# Chain of Eukaryotic translation initiation factor 2 subunit 1 (Homo sapiens) (P05198 whole entry): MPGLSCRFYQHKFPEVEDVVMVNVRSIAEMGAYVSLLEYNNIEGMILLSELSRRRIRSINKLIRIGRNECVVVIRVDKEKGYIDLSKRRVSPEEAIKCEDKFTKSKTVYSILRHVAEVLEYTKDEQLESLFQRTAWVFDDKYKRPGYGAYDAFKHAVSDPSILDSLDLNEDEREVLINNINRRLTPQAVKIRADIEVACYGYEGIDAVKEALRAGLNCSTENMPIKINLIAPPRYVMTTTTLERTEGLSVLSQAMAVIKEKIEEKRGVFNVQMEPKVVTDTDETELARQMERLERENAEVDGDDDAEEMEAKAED
# Chain of Protein disulfide-isomerase (Homo sapiens), P07237 [H256A] (P07237 whole entry H256A): as the sequence (P07237 whole entry) above, with H256A counted along it
SMILES,pIC50 [1],Activity [6],Activity [7],Activity [8],Activity [9],Activity [11],Activity [15],inhibition [16],inhibition [17],inhibition [18],pIC50 (U-87 MG [2]),pIC50 (A 172 [3]),pIC50 [4],Ratio IC50 [5],Activity (U-87 MG [10]),Activity (A 172 [12]),Activity (U-87 MG [13]),Activity (A 172 [14]),Activity (A 172 [19])
O=C(/C=C/c1ccc(-c2cccnc2)cc1)c1cccc(O)c1,6.46,Dose-dependent effect,Active,Active,Active,Active,inactive,inactive,Active,Active,4.97,4.96,5.31,4.57,Active,Active,inactive,inactive,–
COC(=O)c1cccc(/C=C/C(=O)c2cccc(O)c2)c1,6.92,Dose-dependent effect,Active,Active,Active,Active,inactive,inactive,Active,inactive,4.78,4.71,4.64,0.77,Active,Active,inactive,inactive,–
N#Cc1cccc(/C=C/C(=O)c2ccc(O)cc2)c1,–,–,inactive,Active,Active,Active,inactive,inactive,Active,Active,4.97 to 4.99,4.77,4.80,5.8,Active,Active,inactive,inactive,Active

# Now from value to compound, other results behind:
pIC50 [1],Activity [6],Activity [7],Activity [8],Activity [9],Activity [11],Activity [15],inhibition [16],inhibition [17],inhibition [18],SMILES,pIC50 (U-87 MG [2]),pIC50 (A 172 [3]),pIC50 [4],Ratio IC50 [5],Activity (U-87 MG [10]),Activity (A 172 [12]),Activity (U-87 MG [13]),Activity (A 172 [14]),Activity (A 172 [19])
6.80,–,–,–,Active,Active,inactive,inactive,–,–,CCCCCN(CCCCC)S(=O)(=O)c1ccc(C(=O)/C=C/c2cccc(C#N)c2)cc1,5.25,5.05,5.30,0.67,Active,Active,inactive,inactive,Active
6.09,Dose-dependent effect,Active,Active,Active,Active,inactive,Active,Active,inactive,CCCCCN(CCCCC)S(=O)(=O)c1ccc(C(=O)/C=C/c2cccc(O)c2)cc1,4.82,4.95,5.12,3.85,Active,Active,inactive,inactive,Active
